Values after ≈ are worked out from the molar mass of the structure shown.
Legend:
[1] = test system: Mycobacterium tuberculosis; experiment: Antimycobacterial activity against isoniazid/rifampicin/ethambutol-sensitive Mycobacterium tuberculosis H37Rv after 4 days by Alamar blue assay; format: functional; conditions: 96 h
Summary of the method: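 Microplate Alamar blue assay against M. tuberculosis H37Rv (sensitive to isoniazid, rifampicin and ethambutol) and a clinical isolate resistant to all three drugs. Compounds were tested at 256, 128, 64, 32, 16, 8, 4, 2 and 1 µg/mL. Isoniazid, rifampicin, ethambutol and ofloxacin controls were run under the same conditions. MIC is given in µg/mL and converted to µM.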

Liver [2] = experiment: Toxicity in Sprague-Dawley rat liver assessed as histological damage at 5 to 30 ug/ml after 24 hrs by hematoxylin and eosin staining-based bright field microscopic method; format: tissue-based
Summary of the method: (§1)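 Ex-vivo 3D assay using precision-cut rat liver slices. Slices were cultured for 24 h at 5, 15 and 30 µg/mL, with compound dissolved in DMSO. Controls were medium alone and 0.5% DMSO (negative), with isoniazid as the reference. Read-out was histopathology of H&E-stained sections under bright-field light microscopy (40x), scoring hepatic cords, portal triads, central veins, inflammatory infiltrate and necrosis.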

Liver [3] = experiment: Toxicity in Sprague-Dawley rat liver assessed as presence of periportal inflammatory infiltrate at 5 to 30 ug/ml after 24 hrs by hematoxylin and eosin staining-based bright field microscopic method; format: tissue-based; summary of the method: as §1
Liver [4] = experiment: Toxicity in Sprague-Dawley rat liver assessed as centrilobular necrosis at 5 to 30 ug/ml after 24 hrs by hematoxylin and eosin staining-based bright field microscopic method; format: tissue-based; summary of the method: as §1

Compound | MIC [1] [µM] | further results
C(=C\c1ccccc1)/C1=N[C@@H](Cc2ccccc2)CO1 | 60.8 (≈ 16 µg/mL) | –
Clc1ccc(/C=C/C2=N[C@@H](Cc3ccccc3)CO2)cc1 | 26.9 (≈ 8.01 µg/mL) | –
O=C(/C=C/c1ccc(OCc2ccccc2)cc1)N[C@H](CO)Cc1ccccc1 | 41.2 (≈ 16 µg/mL) | –
COc1ccc(/C=C/C(=O)N[C@H](CO)Cc2ccccc2)cc1 | 25.6 (≈ 7.97 µg/mL) | –
O=C(/C=C/c1ccc(Cl)cc1)N[C@H](CO)Cc1ccccc1 | 25.3 (≈ 7.99 µg/mL) | –
O=C(/C=C/c1ccccc1)N[C@H](CO)Cc1ccccc1 | 56.8 (≈ 16 µg/mL) | –
C(=C\c1ccc(OCc2ccccc2)cc1)/C1=N[C@@H](Cc2ccccc2)CO1 | 10.8 (≈ 3.99 µg/mL) | –
O=C(/C=C/c1cccs1)N[C@H](CO)Cc1ccccc1 | 55.6 (≈ 16 µg/mL) | –
COc1ccc(/C=C/C2=N[C@@H](Cc3ccccc3)CO2)cc1 | 13.6 (≈ 3.99 µg/mL) | Activity (Liver [2]): Non-Toxic
CO[C@H]1/C=C/O[C@@]2(C)Oc3c(C)c(O)c4c(O)c(c(/C=N/N5CCN(C)CC5)c(O)c4c3C2=O)NC(=O)/C(C)=C\C=C\[C@H](C)[C@H](O)[C@@H](C)[C@@H](O)[C@@H](C)[C@H](OC(C)=O)[C@@H]1C [RIFAMPIN] | 4.8 (≈ 3.95 µg/mL) | –
CC1COc2c(N3CCN(C)CC3)c(F)cc3c(=O)c(C(=O)O)cn1c23 (centres undefined) [OFLOXACIN] | < 2.7 | –
Fc1ccc(/C=C/C2=N[C@@H](Cc3ccccc3)CO2)cc1 | 14.2 (≈ 3.99 µg/mL) | –
CC[C@@H](CO)NCCN[C@@H](CC)CO [ETHAMBUTOL] | 39.1 (≈ 7.99 µg/mL) | –
C(=C\c1cccs1)/C1=N[C@@H](Cc2ccccc2)CO1 | 29.7 (≈ 8 µg/mL) | –
O=C(/C=C/c1ccc(F)cc1)N[C@H](CO)Cc1ccccc1 | 26.7 (≈ 7.99 µg/mL) | –
NNC(=O)c1ccncc1 [ISONIAZID] | < 7.2 | Activity (Liver [3]): Toxic; Activity (Liver [4]): Toxic

From ChEMBL document CHEMBL4002631, “Synthesis, antimycobacterial and cytotoxic activity of α,β-unsaturated amides and 2,4-disubstituted oxazoline derivatives” (Bioorg Med Chem Lett, 2017)
